According to ChEMBL document CHEMBL1122066, “Arylhydroxamic acid N,O-acyltransferase substrates. Acetyl transfer and electrophile generating activity of N-hydroxy-N-(4-alkyl-, 4-alkenyl-, and 4-cyclohexylphenyl)acetamides” (J Med Chem, 1982):

Tests used:
[1] = system: arylhydroxamic acid N,O-acyltransferase (Mesocricetus auratus); experiment: Tested for its arylhydroxamic acid N,O-Acyltransferase (AHAT) catalyzed transacetylation of aminoazobenzene with partially purified hepatic enzyme in hamster; design: Rate: unit not given here
[2] = species: Rattus norvegicus; experiment: Tested for its arylhydroxamic acid N,O-Acyltransferase (AHAT) catalyzed transacetylation of aminoazobenzene with partially purified hepatic enzyme in rat; assay type: functional
In short: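 Rat liver AHAT came from 105000g cytosol, partially purified 2- to 3-fold by ammonium sulfate. It was assayed at 1.0 mg/mL protein in pH 7.0 pyrophosphate/1 mM DTT/KCl with hydroxamic acid (1.0 mM) and AAB (0.15 mM) for 5 min at 37 °C in air. The reaction was stopped with TCA/EtOH and read at 497 nm, with a heat-denatured enzyme control. Rates are mean ± SE, N = 3–4, run in triplicate.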

[3] = species: Rattus norvegicus; experiment: Aminoazobenzene transacetylation inhibition by partially purified hepatic enzyme using iodo acetamide as inhibitor (1.0 mM) in rat; assay type: functional
In short: (§1)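 Rat or hamster liver cytosol (105000g supernatant), partially purified by ammonium sulfate fractionation, was incubated 5 min with the sulfhydryl reagent (1.0 mM). AAB transacetylation was then run in pH 7.0 pyrophosphate/1 mM DTT at 37 °C with hydroxamic acid donor (1.0 mM final) and AAB (0.15 mM final). It was stopped with TCA/EtOH and read at 497 nm. Values are % inhibition, means of 2–3 triplicate experiments.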

[4] = system: Cricetinae gen. sp.; experiment: Aminoazobenzene transacetylation inhibition by partially purified hepatic enzyme using 4-chloro mercuri benzenesulfonate as inhibitor (1.0 mM) in hamster; assay type: functional; conditions: Cricetulus griseus
In short: as §1

[5] = species: Rattus norvegicus; experiment: Aminoazobenzene transacetylation inhibition by partially purified hepatic enzyme using 4-chloro mercuri benzenesulfonate as inhibitor (1.0 mM) in rat; assay type: functional
In short: as §1

[6] = system: arylhydroxamic acid N,O-acyltransferase (Mesocricetus auratus); experiment: Tested for its arylhydroxamic acid N,O-Acyltransferase (AHAT) catalyzed transacetylation of aminoazobenzene with hamster hepatic enzyme before dialysis
[7] = system: arylhydroxamic acid N,O-acyltransferase (Mesocricetus auratus); experiment: Tested for its arylhydroxamic acid N,O-Acyltransferase (AHAT) catalyzed transacetylation of aminoazobenzene with hamster hepatic enzyme after dialysis
[8] = species: Rattus norvegicus; experiment: Aminoazobenzene transacetylation inhibition by partially purified hepatic enzyme using N-ethyl maleimide as inhibitor (1.0 mM) in rat; assay type: functional
In short: as §1

[9] = system: Cricetinae gen. sp.; experiment: Aminoazobenzene transacetylation inhibition by partially purified hepatic enzyme using N-ethyl maleimide as inhibitor (1.0 mM) in hamster; assay type: functional; conditions: Cricetulus griseus
In short: as §1

[10] = system: Cricetinae gen. sp.; experiment: Aminoazobenzene transacetylation inhibition by partially purified hepatic enzyme using iodo acetamide as inhibitor (1.0 mM) in hamster; conditions: at 1 mM
[11] = system: Cricetinae gen. sp.; experiment: Aminoazobenzene transacetylation inhibition by partially purified hepatic enzyme using iodo acetamide as inhibitor (1.0 mM) in hamster; assay type: functional; conditions: Cricetulus griseus
In short: as §1

[12] = species: Cricetulus griseus; experiment: Tested for its arylhydroxamic acid N,O-Acyltransferase (AHAT) catalyzed transacetylation of aminoazobenzene with hamster hepatic enzyme after dialysis; assay type: functional
In short: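 Hamster enzyme (partially purified by ammonium sulfate) was preincubated 20 min at 37 °C in air with the hydroxamic acid; controls had ethanol only. It was then dialyzed 6 h at 4 °C against N2-sparged pH 7.0 pyrophosphate/1 mM DTT/2% EtOH with three buffer changes. Portions taken before and after dialysis were assayed with AAB plus the same hydroxamic acid for 5 or 8 min, read at 497 nm. Rates are nmol/mg/min, mean of two triplicate experiments.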

Structure (SMILES)	Rate [1]	Rate [2] [nmol/min/mg]	further results
CC(=O)N(O)c1ccc(C)cc1	2.1	1.1	–
CCCCc1ccc(N(O)C(C)=O)cc1	8.8	4.7	–
CCCCCc1ccc(N(O)C(C)=O)cc1	13.8	5.2	–
CC(=O)N(O)c1ccc(C=C(C)C)cc1	13.1	5.7	–
CCc1ccc(N(O)C(C)=O)cc1	3.5	2.1	–
CC(=O)N(O)c1ccc(C2CCCCC2)cc1	–	4.7	inhibition ([3]; at 1 mM): 99%; Rate (mg of protein) [1]: 9.4; inhibition ([4]; at 1 mM): 100%; inhibition ([5]; at 1 mM): 100%; Rate (mg of protein) [6]: 3.2; Rate (mg of protein) [7]: 1.7; inhibition ([8]; at 1 mM): 100%; inhibition ([9]; at 1 mM): 96%; inhibition [10]: 100%
CCCc1ccc(N(O)C(C)=O)cc1	5.3	3.1	–
C/C=C/c1ccc(N(O)C(C)=O)cc1	13	5.9	–
C=Cc1ccc(N(O)C(C)=O)cc1	6.6	3.3	–
CC(=O)N(O)c1ccc(-c2ccccc2)cc1	22.4	5.8	inhibition [3]: 95%; inhibition [4]: 100%; inhibition [5]: 100%; inhibition [11]: 100%; Rate (mg of protein) [6]: 6.3; inhibition [8]: 92%; Rate (mg of protein) [12]: 6.9; inhibition [9]: 100%
CC(=O)N(O)c1ccccc1	0.6	0.2	–
